RGS4 act = RGS4 potentiation or activation; HEK293 M3R/inducible RGS4, carbachol calcium flux Fluo4; active compounds read low; B-score at 10 µM; hit rate 0.92% among 310,000;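 active = B-score of the integrated calcium signal more than 4 SD below the library mean, with starting fluorescence not abnormally high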;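 also: negative B-score means reduced calcium response which marks RGS4 activation or potentiation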
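Test system: HEK293 cells with stable M3R and inducible RGS4; also added: carbachol at ECmax as muscarinic agonist stimulus; schedule: dye loading 30 min 37 °C, buffer rest 30 min RT; technique: kinetic calcium fluorescence imaging with Fluo4-AM dye, 2 µM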
MrgX1 ag = agonists of human MrgX1 receptor. Q96LB2. MrgX1-HEK293 cells, Fluo-4 calcium fluorescence, agonist mode; active compounds read high. B-score at 10 µM. hit rate 0.44% among 310,000;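 active = calcium response B-score plate-corrected fluorescence ratio at least 3 library SD, with starting fluorescence B-score inside 5 SD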
Target sequence (Q96LB2 whole entry, looked up): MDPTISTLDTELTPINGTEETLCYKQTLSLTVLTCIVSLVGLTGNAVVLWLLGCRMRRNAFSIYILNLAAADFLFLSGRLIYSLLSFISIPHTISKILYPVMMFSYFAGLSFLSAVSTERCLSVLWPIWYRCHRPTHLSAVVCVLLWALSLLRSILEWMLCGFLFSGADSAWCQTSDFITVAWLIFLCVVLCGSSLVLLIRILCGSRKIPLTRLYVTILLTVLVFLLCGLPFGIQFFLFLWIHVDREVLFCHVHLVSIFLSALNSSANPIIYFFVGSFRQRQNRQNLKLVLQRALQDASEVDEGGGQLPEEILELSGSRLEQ
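System: HEK293 cells stably expressing human MrgX1 receptor; Dosing: test compound in the initial addition of three; Schedule: overnight plating, then 30 min 37 °C plus 30 min room-temperature dye loading; Detection: kinetic calcium dye fluorescence, Fluo-4 NW; Controls: per-plate positive and negative controls for Z′ factor.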
MrgX1 antag = human MrgX1 receptor antagonism, primary screen; hit rate 1.3% among 310,000; MRGX1-HEK293 calcium flux, Fluo-4, BAM8-22 antagonism; active compounds read low; B-score at 10 µM; Q96LB2; AID 588676;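 active = calcium-response B-score plate-corrected more than 3 library SD below zero, starting fluorescence within 5 deviations, no agonist response on first addition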;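 also: peak minus trough fluorescence over baseline after final BAM8-22 challenge near maximal dose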
RGS4 inh = human RGS4 inhibition; B-score at 10 µM; hit rate 0.45% among 310,000; HEK293 M3R/RGS4 inducible, Fluo-4 calcium flux; active compounds read high; triggered by carbachol at its EC20; P49798;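 active = B-score, a plate-corrected calcium signal, over three deviations above library mean, with baseline fluorescence within five deviations of library mean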;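 also: RGS4 expression induced by doxycycline in cells with stable M3 receptor; B-score is computed from the integrated fluorescence ratio over baseline after carbachol; higher B-score means a larger calcium signal and so more RGS4 inhibition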
Target sequence (P49798 whole entry, looked up): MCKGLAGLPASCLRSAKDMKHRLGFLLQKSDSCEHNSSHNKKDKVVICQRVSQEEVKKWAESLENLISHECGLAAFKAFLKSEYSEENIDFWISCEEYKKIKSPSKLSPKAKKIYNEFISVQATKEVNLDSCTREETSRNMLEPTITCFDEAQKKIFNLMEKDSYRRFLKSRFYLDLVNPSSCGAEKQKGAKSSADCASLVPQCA
MrgX1 PAM = allosterically activates human MrgX1 receptor signaling; Q96LB2; MrgX1-HEK293, Fluo-4 calcium flux, FDSS; active compounds read high; B-score at 10 µM; hit rate 0.63% among 310,000;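 active = plate-corrected calcium response at least 3 library SD above typical, normal starting fluorescence, not activating the receptor alone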;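 also: compound read alongside a low EC10 to EC30 dose of BAM8-22 agonist; peak minus trough fluorescence over baseline measured at the second addition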
RGS4 activ val = confirmation of RGS4 activators. hit rate 89% among 1,100. inhibition, % at 10 µM. AID 602282. HEK293 M3R/RGS4 inducible, carbachol calcium flux Fluo4. shares compounds with RGS4 act;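 active = inhibition above 3 SD of the buffer control wells, cut at about 41% in these data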;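 also: signal is the integrated peak-minus-minimum Fluo4 fluorescence over baseline ratio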
M3R Ca counter = counter-screen for RGS4 activators: effect in non-induced cells | shares compounds with RGS4 act | HEK293 M3R non-induced RGS4, Fluo4 calcium flux; after carbachol challenge at its EC90 | inhibition, % at 10 µM | hit rate 82% among 1,100;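 active = inhibition exceeding 3 SD of buffer-only control wells, cut at about 26% in these data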;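 also: percent drop in integrated peak-minus-baseline over baseline Fluo4 ratio after carbachol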
Of the large screens only hits and unclear results are named; the others gave an inactive call (follow-up assays come after a bar, where shown). Rows were chosen to be rich in hits. Some 3.5% of all compounds tested hit in one or more screens of this group.

c1nc(N2CCOCC2)c2c3c(sc2n1)CCCC3	none
Cc1ccc(-n2nc3c(c2NC(=O)c2ccc(F)c(F)c2)CS(=O)(=O)C3)cc1	none
Cc1cccc(N2CCN(C(=O)c3ccc(Cl)c(NC4=NC5CS(=O)(=O)CC5S4)c3)CC2C)c1 (configuration not stated)	RGS4 act -8.5 | RGS4 activ val inactive | M3R Ca counter inactive
C=CCN1C(=O)/C(=C2\SC(N3CCOCC3)=NC2=O)c2cc(Br)ccc21	RGS4 act -8.6 | RGS4 activ val 86 | M3R Ca counter 63
Cc1nn(CCC(=O)O)c2nc(-c3cccnc3)cc(C(F)(F)F)c12	none
Cc1cccc(C)c1NC(=O)C1CCCN1C(=O)Nc1cccc(F)c1 (configuration not stated)	none
Cc1c(CN(C)C(=O)c2sc3cc(Cl)ccc3c2Cl)cnn1C	none
CSc1nnc2c3cc(F)ccc3n(Cc3ccccc3)c2n1	none
COc1ccc(OCC(=O)NNC(=S)NC(=O)C2CC2)cc1	none
Cc1ccc(/C=C/S(=O)(=O)Nc2ccc(C)cc2)cc1	RGS4 act -9.8 | RGS4 activ val 90 | M3R Ca counter 44
CC1=NNC(=O)/C1=C\c1cn(-c2ccccc2)nc1-c1ccccc1	RGS4 act -11 | RGS4 activ val 70 | M3R Ca counter 34
CC1(C(O)(C#CC[N+]2(C)CCCCC2)c2ccccc2)CCCC1 (configuration not stated)	RGS4 act -15 | RGS4 activ val 92 | M3R Ca counter 95
Oc1ccc(Nc2nnc(-c3ccc(O)cc3)c3ccccc23)cc1	none
CC(C)CSC1=NSC2=NC(=O)/C(=C\c3coc4ccccc4c3=O)C(=N)N12	RGS4 act -12 | RGS4 activ val 98 | M3R Ca counter 100
CN1CCN(C2Cc3cc(Cl)ccc3Sc3cc(F)ccc32)CC1 (configuration not stated)	RGS4 act -8 | RGS4 activ val 93 | M3R Ca counter 95
O=[N+]([O-])c1ccc(S(=O)(=O)N2CCN(c3ccc(N4CCOCC4)nn3)CC2)cc1	none
Fc1ccc(-n2nnnc2-c2cnc(-c3cccs3)nc2C(F)(F)F)cc1	RGS4 act -9.7 | RGS4 activ val 74 | M3R Ca counter 44
CC(C)c1ccc(-c2cc(C(=O)N3CCOCC3)c3cc(Br)ccc3n2)cc1	RGS4 act -8.4 | RGS4 activ val 80 | M3R Ca counter 38
COCCN(CC(=O)NCC1CCCO1)C(=O)CCC(=O)Nc1ccccn1 (configuration not stated)	none
COC(C#CCCN(C)C)(c1ccccc1)c1ccccc1	RGS4 act -8.4 | RGS4 activ val 92 | M3R Ca counter 96
COc1ccccc1OCC(=O)Nc1ccc(NC(=O)COc2ccccc2OC)cc1	none
COc1ccc(Cl)cc1NC(=O)CSc1nc(=O)n(CCN(C)C)c2c1CCCC2	none
CC(C)C1Oc2ccccc2C(=O)N(CC(=O)c2ccc3c(c2)OCCO3)C1=O (configuration not stated)	RGS4 act -7.8 | RGS4 activ val inactive | M3R Ca counter inactive
O=C(Nc1ccc2c(c1)OCCO2)c1cccc2nc3ccccc3nc12	RGS4 act -9.3 | RGS4 activ val 86 | M3R Ca counter 52
COC(=O)C(C)(C)ONC(=O)Nc1ccccc1Cl	none
COc1ccc(NC(=O)c2c(-c3c(Cl)cccc3Cl)noc2C)c(OC)c1	none
O=C(CN1C(=O)c2cccnc2Oc2ccc(Cl)cc21)Nc1ccccc1F	none
CN(C(=O)COC(=O)c1ccc(-c2ccc(O)cc2)cc1)C1CCS(=O)(=O)C1 (configuration not stated)	none
COc1cc(C)ccc1NC(=O)Cc1csc(NC(=O)Nc2ccccc2OC)n1	RGS4 act -10 | RGS4 activ val 94 | M3R Ca counter 91
NNc1ccc(Cc2ccc(Cl)cc2Cl)nn1	none
CCOC(=O)c1cc2sc(C)cc2n1CCCN1C(=O)c2ccccc2C1=O	RGS4 act -7.8 | RGS4 activ val 90 | M3R Ca counter 42
Cc1ccc(S(=O)(=O)N2CCN(C(=O)c3cc4c(C)nn(-c5ccccc5C)c4s3)CC2)cc1	RGS4 act -8.5 | RGS4 activ val 83 | M3R Ca counter 34
O=C(CCN1CCOCC1)N1c2ccccc2Sc2ccc(Cl)cc21	RGS4 act -8.9 | RGS4 activ val 92 | M3R Ca counter 90
Cc1cccc2cc3cccc(C)c3nc12	none
COc1cccc(CN2CCN(C(c3ccccc3)c3ccccc3)CC2)c1O	RGS4 act -8.8 | RGS4 activ val 92 | M3R Ca counter 75
CCn1ccnc1CNC(=O)c1ccc(OC2CCN(C(=O)COC)CC2)cc1	none
CC(C)c1nc(N2CCN(C(=O)c3ccccc3)CC2)c(C#N)c2c1COC(C)(C)C2	RGS4 act -8.8 | RGS4 activ val 45 | M3R Ca counter 84
Cc1ccc2c(CN3CCN(Cc4ccc5c(c4)OCO5)CC3)cc(=O)oc2c1C	RGS4 act -8.7 | RGS4 activ val inactive | M3R Ca counter inactive
Cc1ccc(C(=O)NCCNS(=O)(=O)c2ccccc2[N+](=O)[O-])cc1	none
Cc1nc(N2CCN(c3ccccn3)CC2)c2c(C)c(C(=O)Nc3ccccc3F)sc2n1	RGS4 act -7.8 | RGS4 activ val 94 | M3R Ca counter 59
Cc1csc(NC(=O)c2cc(-c3ccccc3)nc3ccccc23)n1	RGS4 act -7.8 | RGS4 activ val 86 | M3R Ca counter 43
O=C(CSc1nnc2c(n1)[nH]c1ccc(S(=O)(=O)N3CCOCC3)cc12)Nc1ccc(F)c(F)c1	none
CCOc1ccc(S(=O)(=O)N(CC(=O)NC2CCCCC2C)Cc2ccco2)cc1 (configuration not stated)	RGS4 act -8.2 | RGS4 activ val inactive | M3R Ca counter inactive
CC(C)N(CC#CC(O)(c1ccccc1)c1ccccc1)CCO	RGS4 act -8.6 | RGS4 activ val 91 | M3R Ca counter 52
CC(=O)Nc1ccc(CN2CCN(C3CCCC3)C(CCO)C2)cc1 (configuration not stated)	RGS4 act -8 | RGS4 activ val 88 | M3R Ca counter 52
Cc1ccc(NS(=O)(=O)c2cc(Br)cnc2N)cc1C	RGS4 act -8 | RGS4 activ val 94 | M3R Ca counter 94
O=C(NCCc1ccco1)c1cc(COc2cccc(C(F)(F)F)c2)on1	none
Fc1cccc(-c2cc3nc4c(c(NCc5ccco5)n3n2)CCCC4)c1	RGS4 act -8.1 | RGS4 activ val 86 | M3R Ca counter 45
CC1=CC(C)(C)N(C(=O)CCl)c2cc(C)ccc21	none
Cc1nc(N2CCCCC2C)c2c(C)c(C(=O)Nc3cccc(C(F)(F)F)c3)sc2n1 (configuration not stated)	none
CC#CCN(Cc1ccco1)C(=O)c1ccc(OC2CCN(Cc3ccccn3)CC2)cc1	none
N#CC(C#N)=c1ccc2c(c1)N1C3=C(CCCC3)CC3CCCCC31N=2 (configuration not stated)	RGS4 act -8.2 | RGS4 activ val 84 | M3R Ca counter 84
O=C(NCC1CCCN1S(=O)(=O)c1cccs1)c1cccc(F)c1 (configuration not stated)	none
